Published values pooled from the literature.
Each line is one published result; the experiments were not run side by side.
Target: Death-associated protein kinase 1 (DAPK1, Homo sapiens, UniProt P53355)

Structure (SMILES) | effect on | action | technique | concentration | endpoint | result
Nc1nc(Nc2ccc(S(N)(=O)=O)cc2)nn1C(=O)c1c(F)cccc1F | cell-free assay | – | – | 0.5 µM | remaining signal | 93.8%
CN(C)C1CCN(CC#Cc2nn(C3CCCC3)c3nc(NCc4ccccc4)ncc23)C1 (stereo not shown) | enzyme activity | inhibitor | FRET | 0.1 µM | inhibition | 1%
Cc1noc([C@H]2C[C@@H](c3ccc(C(F)(F)F)cc3)CN(C(=O)N3CCS(=O)(=O)C3)C2)n1 | cell-free assay | – | competition with immobilised ligand | 1 µM | remaining binding | 100%
CN1CC(Oc2cnc(C#N)cc2-c2ccn3nc(NC(=O)C4CC4)cc3c2)C1 | enzyme activity | inhibitor | – | 1 µM | inhibition | 1%
CC/C(=N\NC(=O)NCc1cccc(O)c1)c1ccc(O)c(C)c1O | enzyme activity | inhibitor | – | 0.1 µM | inhibition | -1.6%
N#CCCc1ccc2c(c1)-c1[nH]c3ccc([N+](=O)[O-])cc3c1CC(=O)N2 | cell-free assay | – | – | 0.5 µM | remaining signal | 96.5%
Cc1ccc(NC(=O)c2ccc(C)c(C(F)(F)F)c2)cc1C#Cc1nn(C2CCC(O)CC2)c2ncnc(N)c12 (stereo not shown) | cell-free assay | – | – | 10 µM | remaining signal | 97%
COc1cc(Nc2cnc(C#N)c(O[C@H](C)CN(C)C)n2)ncc1-c1cnn(C)c1 | enzyme activity | inhibitor | radiometric | 10 µM | remaining activity | 98%
O=C(Nc1cnn(-c2csc(C(=O)NC3COC3)c2)c1)Nc1c(F)cccc1Cl | enzyme activity | inhibitor | – | 5 µM | remaining activity | 98.9%
COc1cc(-c2cn(C3CCc4ccccc4N(CC(F)(F)F)C3=O)nn2)ccc1-n1ccc(C)n1 (stereo not shown) | cell-free assay | – | competition with immobilised ligand | 1 µM | remaining binding | 79%
Cc1ccc(Nc2nccc(N(C)c3ccc4c(C)n(C)nc4c3)n2)cc1S(N)(=O)=O | enzyme activity | inhibitor | – | 0.3 µM | inhibition | 16%
Cc1ncc([N+](=O)[O-])n1C(=NO)c1ccccc1C(F)(F)F | enzyme activity | inhibitor | – | 10 µM | inhibition | 16.5%
O=C(Nc1cnc(Oc2ccc(F)cc2)nc1)N1CCc2ncccc2[C@@H]1c1ccc(F)cc1 | cell-free assay | – | competition with immobilised ligand | 1 µM | remaining binding | 78%
CCN(CC)c1ccc(C2=NNC(=O)CC2C)cc1[N+](=O)[O-] (stereo not shown) | enzyme activity | inhibitor | – | 10 µM | remaining activity | 105%
C[C@@H]1CN(c2cc(-c3nn(C)c4ccc(OC5(C)CC5)cc34)ncn2)C[C@H](C)O1 | cell-free assay | – | competition with immobilised ligand | 1 µM | remaining binding | 100%
CC(C)(O)[C@H]1CC[C@H](Nc2ccc3ncc(-c4cccc(C(F)(F)F)c4)n3n2)CC1 | enzyme activity | inhibitor | – | 1 µM | remaining activity | 110%
CCCCN(CCCC)C(=O)CN1C[C@@H](c2cc(OC)c3c(c2)OCO3)[C@H](C(=O)O)[C@H]1CC(C)(C)CCC | cell-free assay | – | competition with immobilised ligand | 1 µM | remaining binding | 82.8%
Cn1c(=O)n(-c2ccc(C(C)(C)C#N)cc2)c2c3cc(-c4cnc5ccccc5c4)ccc3ncc21 | enzyme activity | inhibitor | – | 10 µM | remaining activity | 107%
FC(F)(F)Oc1cccc(-c2cnc3ccc(-c4ccncc4)nn23)c1 | enzyme activity | inhibitor | radiometric | 1 µM | activity vs control | 101%
Cc1ccc(C(=O)Nc2ccc(CN3CCN(C)CC3)c(C(F)(F)F)c2)cc1C#Cc1cnc2cccnn12 | enzyme activity | inhibitor | – | 23.5 nM | remaining activity | 95%
Cc1cnc(NC2CCOCC2)nc1-n1cnc(C(=O)NC(CN)c2cc(F)cc(Cl)c2)c1 (stereo not shown) | enzyme activity | inhibitor | radiometric | 1 µM | remaining activity | 96%
O=C(Nc1cccnn1)N1CC(C/C=C/c2cncc(Oc3ccc(C(F)(F)F)cn3)n2)C1 | cell-free assay | – | competition with immobilised ligand | 1 µM | remaining binding | 98%
C[S+]([O-])c1ccc(-c2nc(-c3ccncc3)c(-c3ccc(F)cc3)[nH]2)cc1 (stereo not shown) | cell-free assay | – | – | 0.5 µM | remaining signal | 90.3%
N#Cc1ccc(Nc2ccc3[nH]c(=O)[nH]c3c2)c(Cl)c1 | cell-free assay | – | competition with immobilised ligand | 1 µM | remaining binding | 100%
CNC(=O)c1cc(Oc2ccc(NC(=O)Nc3ccc(Cl)c(C(F)(F)F)c3)cc2)ccn1 | enzyme activity | inhibitor | – | 0.3 µM | inhibition | 16%
CCN(CC)CCNC(=O)c1c(C)[nH]c(/C=C2\C(=O)Nc3ccc(F)cc32)c1C | cell-free assay | – | – | 0.5 µM | remaining signal | 66.9%
Cc1nc(N2CC[C@@H](O)C2)ncc1-c1cc(C(F)(F)F)cc2[nH]ncc12 | binding | – | competition with immobilised ligand | 1 µM | remaining binding | 89%
CC(C)(C)c1nc(-c2cccc(NS(=O)(=O)c3c(F)cccc3F)c2F)c(-c2ccnc(N)n2)s1 | enzyme activity | inhibitor | radiometric | 1 µM | remaining activity | 75%
